How the values were obtained:
[1] = biological target: Voltage-gated inwardly rectifying potassium channel KCNH2 (Homo sapiens, UniProt Q12809); assay: Displacement of 3H-dofetilide from hERG-expressing HEK membrane homogenates
[2] = biological target: Melanin-concentrating hormone receptor 1 (Homo sapiens, UniProt Q99705); assay: Displacement of 125I-MCH from MCH-R1 expressed in IMR-32 cells; type: cell-based
[3] = biological target: Melanin-concentrating hormone receptor (Homo sapiens, UniProt Q969V1+Q99705); assay: Inhibition of MCH-mediated calcium release in IMR-32 cells; type: functional, cell-based
Mus musculus [4] = assay: Plasma AUC in DIO mice after 10 mg/kg peroral dose; type: ADME, organism-based; set-up: dose 10 mg/kg, route oral; conditions: in vivo, po
Summary of the method: (§1)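 Single oral dose, 10 mg/kg in 1% Tween 80/water, to DIO mice; plasma and brain sampled over time. Cmax = average of the three mice with highest concentrations ± SEM. Mean concentration data fitted multi-exponentially; AUC0-t by linear trapezoidal rule, extrapolated to infinity with Ct/β added.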

Mus musculus [5] = assay: Plasma Cmax in DIO mice after 10 mg/kg peroral dose; type: ADME, organism-based; set-up: dose 10 mg/kg, route oral; conditions: in vivo, po; summary of the method: as §1
Mus musculus [6] = assay: (§2) Half-life in plasma of DIO mice after 10 mg/kg peroral dose; type: ADME, organism-based; set-up: dose 10 mg/kg, route oral; conditions: in vivo, po; summary of the method: as §1
Mus musculus [7] = assay: Brain AUC in DIO mice after 10 mg/kg peroral dose; type: ADME, organism-based; set-up: dose 10 mg/kg, route oral; conditions: in vivo, po; summary of the method: as §1
[8] = Brain Cmax in DIO mice after 10 mg/kg peroral dose; type: ADME, organism-based; set-up: dose 10 mg/kg, route oral; conditions: mouse, po; summary of the method: as §1
[9] = as §2; type: ADME, organism-based; set-up: dose 10 mg/kg, route oral; conditions: mouse, plasma, po; summary of the method: as §1

Chain of Voltage-gated inwardly rectifying potassium channel KCNH2 (Q12809 whole entry): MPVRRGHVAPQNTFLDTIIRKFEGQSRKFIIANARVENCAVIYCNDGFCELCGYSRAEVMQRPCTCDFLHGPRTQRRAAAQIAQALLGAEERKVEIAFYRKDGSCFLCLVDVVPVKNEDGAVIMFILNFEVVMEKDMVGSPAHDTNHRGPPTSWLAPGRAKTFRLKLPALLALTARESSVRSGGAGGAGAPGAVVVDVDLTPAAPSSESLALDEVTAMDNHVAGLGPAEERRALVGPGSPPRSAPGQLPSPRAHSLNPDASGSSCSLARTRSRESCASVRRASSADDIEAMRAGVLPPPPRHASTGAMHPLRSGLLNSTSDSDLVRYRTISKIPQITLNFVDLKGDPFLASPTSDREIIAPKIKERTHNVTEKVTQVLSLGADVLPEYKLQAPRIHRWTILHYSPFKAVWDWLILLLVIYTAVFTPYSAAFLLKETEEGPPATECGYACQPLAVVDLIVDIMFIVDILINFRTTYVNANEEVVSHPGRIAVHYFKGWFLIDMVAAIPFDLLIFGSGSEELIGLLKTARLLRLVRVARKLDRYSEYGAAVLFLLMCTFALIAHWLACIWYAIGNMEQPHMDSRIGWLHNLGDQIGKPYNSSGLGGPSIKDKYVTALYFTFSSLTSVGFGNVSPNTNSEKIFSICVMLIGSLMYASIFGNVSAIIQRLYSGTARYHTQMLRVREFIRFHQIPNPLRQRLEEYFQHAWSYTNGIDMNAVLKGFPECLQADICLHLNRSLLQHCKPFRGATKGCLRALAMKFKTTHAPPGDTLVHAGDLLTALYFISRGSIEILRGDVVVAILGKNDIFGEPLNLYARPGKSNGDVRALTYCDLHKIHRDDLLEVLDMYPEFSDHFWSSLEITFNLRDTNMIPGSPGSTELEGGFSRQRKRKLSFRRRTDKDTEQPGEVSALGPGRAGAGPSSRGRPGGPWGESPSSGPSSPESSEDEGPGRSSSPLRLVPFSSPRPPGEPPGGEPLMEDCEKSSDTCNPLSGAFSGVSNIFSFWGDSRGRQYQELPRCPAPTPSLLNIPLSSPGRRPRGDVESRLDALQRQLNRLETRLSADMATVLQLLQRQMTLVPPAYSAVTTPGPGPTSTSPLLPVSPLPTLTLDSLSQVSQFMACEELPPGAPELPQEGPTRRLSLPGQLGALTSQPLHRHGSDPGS
Chain of Melanin-concentrating hormone receptor 1 (Q99705 whole entry): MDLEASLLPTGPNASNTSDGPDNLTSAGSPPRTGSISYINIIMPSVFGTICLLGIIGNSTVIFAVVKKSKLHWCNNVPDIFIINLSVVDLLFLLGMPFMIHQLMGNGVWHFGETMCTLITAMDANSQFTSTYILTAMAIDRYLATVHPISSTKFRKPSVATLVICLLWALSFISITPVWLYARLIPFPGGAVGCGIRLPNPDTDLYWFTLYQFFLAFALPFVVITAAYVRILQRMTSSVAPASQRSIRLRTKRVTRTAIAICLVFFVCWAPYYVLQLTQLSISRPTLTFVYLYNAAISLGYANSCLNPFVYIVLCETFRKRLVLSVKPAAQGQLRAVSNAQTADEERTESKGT

SMILES	IC50 [1] [nM]	IC50 [2] [nM]	IC50 [3] [nM]	AUC (Mus musculus [4]) [ng·h/mL]	Cmax (Mus musculus [5]) [ng/mL]	T1/2 (Mus musculus [6]) [h]	AUC (Mus musculus [7]) [µg·h/g]	Cmax [8] [ng/g]	half-life [9] [h]
O=C(NC1CCN(C2CCc3cc4oc(=O)[nH]c4cc32)CC1)c1cc(=O)c2ccc(F)cc2o1 (centres undefined)	25000	11	173						
O=C1COc2cc3c(cc2N1)C(N1CCC(NC(=O)c2cc(=O)c4ccc(F)cc4o2)CC1)CC3 (centres undefined)	14600	21	95						
O=C(NC1CCN(C2CCc3c2ccc2c3OCO2)CC1)c1cc(=O)c2ccc(F)cc2o1 (centres undefined)	5860	76	2750						
CC(=O)Nc1ccc2c(c1)C(N1CCC(NC(=O)c3cc(=O)c4ccc(F)cc4o3)CC1)CC2 (single isomer, unassigned; (+))		2570	> 10000	3760	1410	1.3	0.043	17	
CC(=O)Nc1ccc2c(c1)C(N1CCC(NC(=O)c3cc(=O)c4ccc(F)cc4o3)CC1)CC2 (single isomer, unassigned; (-))		4	26	41600	14600		0		2.3
CC(=O)Nc1ccc2c(c1)C(N1CCC(NC(=O)c3cc(=O)c4ccc(F)cc4o3)CC1)CC2 (stereo in doubt; 16)		3	56						
